These results are taken from ChEMBL document CHEMBL1135898, “Synthesis and antimycobacterial activity of 6-arylpurines: the requirements for the N-9 substituent in active antimycobacterial purines” (J Med Chem, 2002).

Each structure is given as a SMILES string. Converted amounts (≈) assume the structure as drawn. Bounds are passed on as bounds.

In experiment [1] the test system is Mycobacterium tuberculosis. Description: Percent inhibition of Mycobacterium tuberculosis H37Rv at 6.25 µg/ml concentration in BACTEC 12B medium using microplate alamar blue assay. Format: functional. In short, it runs like this: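 Primary screen at single concentration 6.25 μg/mL against M. tuberculosis H37Rv (ATCC 27294) in BACTEC 12B medium, read by microplate alamar blue assay; fluorescent compounds instead tested in BACTEC 460 radiometric system. Percent growth inhibition reported.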

In experiment [2] the test system is K562. Description: Cytostatic activity against chronic myelogenous leukemia cells (K-562) based on its ability to inhibit [3H]thymidine incorporation. Format: functional, cell-based. As to conditions: Homo sapiens. In outline:
(§1)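 K-562 chronic myelogenous leukemia cells; cytostatic effect read as inhibition of [3H]thymidine incorporation. Reported as percent inhibition at 10 μg/mL, with EC50 derived only for the more toxic compounds.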
On the technique in general: Dividing cells build labelled thymidine or BrdU into new DNA.

Experiment [3] relates to K562. In words: Cytostatic activity against chronic myelogenous leukemia cells (K-562) based on its ability to inhibit [3H]thymidine incorporation. Format: functional, cell-based. To be noted: Homo sapiens. In outline:
as §1

Experiment [4] deals with K562. Description: Cytostatic activity against chronic myelogenous leukemia cells (K-562) based on its ability to inhibit [3H]thymidine incorporation (at 1.0 g/ml). Format: functional, cell-based. As to conditions: Homo sapiens. In outline:
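K-562 leukemia cells; inhibition of [3H]thymidine incorporation measured at 1.00 μg/mL instead of the usual 10 μg/mL because of low compound solubility.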

Experiment [5] in a line: Selectivity Index, SI = IC50:MIC.ND means not determined. Format: functional.
The subject of experiment [6] is Mycobacterium tuberculosis. In words: Antibacterial activity against Mycobacterium tuberculosis H37Rv in BACTEC 12B medium using microplate alamar blue assay. Format: functional. In short, it runs like this: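 MIC against M. tuberculosis H37Rv (ATCC 27294) by microplate alamar blue assay (MABA) in BACTEC 12B medium; compounds reaching ≥90% inhibition in the primary screen were re-tested at lower concentrations. MIC defined as minimum concentration giving 90% inhibition of growth; rifampin reference.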
(In general: Alamar Blue is a resazurin reagent that responds to reducing activity.)

The subject of experiment [7] is Vero. In words: Minimum inhibitory concentration for testing cytotoxicity in VERO cells. Format: functional, cell-based. As to conditions: Chlorocebus sabaeus. In short, it runs like this:
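VERO cells exposed 72 h to compound at concentrations up to 62.5 μg/mL. Viability read by cellular MTT conversion to formazan, and an IC50 was derived.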

Experiment [8] has as its system Lacticaseibacillus casei. In words: Minimum Inhibitory Concentration against drug-resistant strain of Lactobacillus casei. Format: functional.
The test system of experiment [9] is Mycobacterium tuberculosis. Description: Concentration effecting 99% reduction of Mycobacterium tuberculosis strain Erdman, growth in monolayers of mouse bone marrow macrophages after 7 days. Format: functional. As to conditions: 168 h.
Experiment [10] relates to Mycobacterium tuberculosis. Description: Concentration effecting 90% reduction of Mycobacterium tuberculosis strain Erdman, growth in monolayers of mouse bone marrow macrophages after 7 days. As to conditions: 168 h. Format: functional.

Broadly, the Inhibition is the drop in the measured response relative to a control, in per cent. `CC(=O)OC[C@H]1O[C@@H](Cn2cnc3c(-c4ccccc4)ncnc32)[C@H](OC(C)=O)[C@@H]1OC(C)=O` had an Inhibition in experiment [1] of 4%.

What is called IC50 is the point on the concentration scale where inhibition reaches its midpoint. In [2], `Clc1nc(-c2ccccc2)c2ncn(Cc3ccccc3)c2n1` showed an IC50 of 76 µg/mL (≈ 237 µM). In [3], `Cn1cnc2c(-c3ccco3)ncnc21` showed an IC50 of less than 10 µg/mL. Regarding `c1ccc(Cn2cnc3c(-c4ccccc4)ncnc32)cc1`, the IC50 in experiment [4] is less than 10 µg/mL.

`c1ccc(Cn2cnc3c(-c4ccco4)ncnc32)cc1` [9-BENZYL-6-(FURAN-2-YL)-9H-PURINE]: in [3], the IC50 was determined as 59 µg/mL (≈ 214 µM). Moreover, the Selectivity index in experiment [5] is 2.7. As to `OC[C@H]1OC(n2cnc3c(-c4ccco4)ncnc32)[C@H](O)[C@@H]1O` (stereo partly drawn), the Inhibition in experiment [1] amounted to 0%.

For the compound `c1ccc(-c2ncnc3c2ncn3C2CCOCC2)cc1`, the IC50 in experiment [3] was less than 10 µg/mL. Compound `c1ccc(CCn2cnc3c(-c4ccco4)ncnc32)cc1` gave an IC50 in experiment [3] of 53 µg/mL (≈ 183 µM). The same measure, in the same setting: under `C=CCn1cnc2c(-c3ccco3)ncnc21` stands 11 µg/mL (≈ 48.6 µM); under `c1csc(-c2[nH]cnc3ncnc2-3)c1`, less than 10 µg/mL. Usually MIC stands for the smallest concentration in the dilution series that meets the test's criterion for growth inhibition. A lower MIC goes with greater potency. Compound `CO[C@H]1/C=C/O[C@@]2(C)Oc3c(C)c(O)c4c(O)c(c(/C=N/N5CCN(C)CC5)c(O)c4c3C2=O)NC(=O)/C(C)=C\C=C\[C@H](C)[C@H](O)[C@@H](C)[C@@H](O)[C@@H](C)[C@H](OC(C)=O)[C@@H]1C` [RIFAMPIN] gave an MIC in experiment [6] of 0.25 µg/mL (≈ 0.304 µM). For `c1ccc(Cn2cnc3c(-c4cccs4)ncnc32)cc1`, the IC50 in experiment [7] is greater than 10 µg/mL; in experiment [4], less than 10 µg/mL. Besides, the Selectivity index in experiment [5] was greater than 1.6. The EC99 is the point of the concentration-response curve where the effect stands at 99%. A word on the EC90: it is the concentration at which the effect reaches the 90% level. A high value points to a need for much substance. Compound `Clc1nc(-c2ccco2)c2ncn(Cc3ccccc3)c2n1` returned an MIC in experiment [8] greater than 10 µg/mL. Further, the 99% effect level in [9] (EC99) was put at 8.46 µg/mL. Besides, the 90% effect level in [10] (EC90) was put at 0.038 µg/mL (≈ 0.122 µM). This compound also showed an IC50 in experiment [2] of 27 µg/mL (≈ 86.9 µM). `c1coc(-c2ncnc3c2ncn3CC2CCCCC2)c1` gave an IC50 in experiment [3] of 60 µg/mL (≈ 213 µM). Consider `OC[C@H]1OC(n2cnc3c(-c4ccco4)nc(Cl)nc32)[C@H](O)[C@@H]1O` (stereo partly drawn), for which the Inhibition in experiment [1] came out at 7%. Moreover, in experiment [2], the IC50 was determined as 100 µg/mL (≈ 283 µM). `OC[C@H]1O[C@@H](n2cnc3c(-c4ccccc4)ncnc32)[C@H](O)[C@@H]1O`: in [3], the IC50 is 99 µg/mL (≈ 302 µM).
